Measured values pooled from the literature.
Protocols differ between the studies behind these lines. pIC50: −log10 of the molar value.
Read-out: enzyme activity
Mode: inhibitor
PFF0160c: Dihydroorotate dehydrogenase (quinone), mitochondrial (PFF0160c, Plasmodium falciparum, UniProt Q08210)
PFF0160c E182D: Dihydroorotate dehydrogenase (quinone), mitochondrial (PFF0160c, Plasmodium falciparum, UniProt Q08210, E182D)

SMILES	target	method	pIC50
Cc1nc(Nc2ccc(S(F)(F)(F)(F)F)cc2)c2c(CO)noc2n1	PFF0160c	absorbance	5.55
CCN(CC)CC#Cc1ccc2[nH]c(C)c(Cl)c(=O)c2c1	PFF0160c E182D	absorbance	< 5.00
Cc1c(Cc2ccc(C(F)(F)F)nc2)c[nH]c1C(=O)N[C@@H](C)CO	PFF0160c	absorbance	5.57
Cc1nc(Nc2ccc(C(F)(F)F)cc2)c2c(C(F)(F)F)noc2n1	PFF0160c	absorbance	7.48
Cc1[nH]c(C(=O)NC(C)c2cnn(C)c2)c(C)c1Cc1ccc(C(F)(F)F)nc1 (stereo not shown)	PFF0160c	absorbance	< 4.52
COC(=O)C1=CNC=C(C(=O)OC)C1c1ccc(Cl)c([N+](=O)[O-])c1	PFF0160c	absorbance	6.15
Cc1cc(Nc2ccc(Cl)cc2)n2ncnc2n1	PFF0160c	–	5.80
CCCOc1ccccc1-c1nc2sc3c(c2c(=O)[nH]1)CCN(C)C3	PFF0160c E182D	absorbance	6.04
Cc1nc(NC2Cc3cc(F)c(F)cc3C2)c2c(C)noc2n1	PFF0160c	absorbance	7.32
Cc1cc(C(C)NC(=O)c2[nH]cc(-c3c[nH]c4cc(C(F)(F)F)ccc34)c2C)no1 (stereo not shown)	PFF0160c	absorbance	< 4.00
